Measured values: ChEMBL document CHEMBL1157772, “In vitro cytotoxic activity of isolated acridones alkaloids from Zanthoxylum leprieurii Guill. et Perr” (Bioorg Med Chem, 2010)

Assays:
Type in all cases: functional, cell-based
[1] = test system: A549; assay: Cytotoxicity against human A549 cells after 48 hrs by resazurin reduction assay; conditions: A549, 48 h
Method in brief: (§1)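 Cell lines from ATCC, grown in MEM with Earle's salts, 10% fetal calf serum, vitamins, sodium pyruvate, non-essential amino acids, penicillin/streptomycin, at 37 °C, 5% CO2. Cells (5 × 10^3/well) adhered 16 h, then exposed 48 h to increasing concentrations in medium with 0.25% (v/v) final DMSO. Resazurin reduction read by fluorescence (ex 530/em 590 nm). IC50 as mean ± SD, two experiments in triplicate.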

[2] = test system: DLD-1; assay: Cytotoxicity against human DLD1 cells after 48 hrs by resazurin reduction assay; conditions: DLD-1, 48 h; method in brief: as §1
[3] = Cytotoxicity against human WS1 cells after 48 hrs by resazurin reduction assay; conditions: WS1, 48 h; method in brief: as §1

Row | SMILES | IC50 [1] [µM] | IC50 [2] [µM] | IC50 [3] [µM]
1 | COc1cc2ccc(=O)oc2cc1OC [SCOPARONE] | > 100 | > 100 | > 100
2 | CCCCCCCCCCCCCCCCCCCCCCCC(=O)NCCc1ccc(O)cc1 | > 100 | > 100 | > 100
3 | COc1c(O)cc2c(c1OC)c(=O)c1ccccc1n2C | 52 | 77 | 74
4 | COc1cc2c(c(O)c1OC)c(=O)c1ccccc1n2C [ARBORININE] | 35 | 74 | 56
5 | COc1cc(O)c2c(=O)c3ccccc3n(C)c2c1 | 31 | 27 | 51
6 | COc1cc(O)cc2c1c(=O)c1ccccc1n2C [TEGERRARDIN A] | 36 | 71 | 42
7 | COc1ccc([C@@H]2CC(=O)c3c(O)cc(O[C@@H]4O[C@H](CO[C@@H]5O[C@@H](C)[C@H](O)[C@@H](O)[C@H]5O)[C@@H](O)[C@H](O)[C@H]4O)cc3O2)cc1O [HESPERIDIN] | > 100 | > 100 | > 100
8 | COc1cc(O)c(OC)c2c1c(=O)c1ccccc1n2C | > 100 | > 100 | > 100
9 | COc1cc([C@@H]2c3cc4c(cc3[C@@H](O[C@@H]3O[C@@H]5CO[C@@H](C)O[C@H]5[C@H](O)[C@H]3O)[C@H]3COC(=O)[C@H]23)OCO4)cc(OC)c1O [ETOPOSIDE] | 16 | 10 | 4.3
